Laboratory results reported in ChEMBL document CHEMBL3272042, “Novel heterocyclic nitrofurfural hydrazones. In vivo antirypanosomal activity” (J Med Chem, 1976).
Values after ≈ are worked out from the molar mass of the structure shown. Active and inactive are the calls of the source. No cut-off for these calls is given here.

Tests used:
Trypanosoma cruzi [1] = assay: Antitrypanosomal activity against bloodstream forms of Trypanosoma cruzi by in vitro assay; format: functional; details: for MIC: Trypanosoma cruzi
How it was run: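 Serial dilution in liquid culture in Warren's medium. Read-outs are the minimum inhibitory concentration (MIC) and the minimum lethal concentration (MLC), both in μg/ml.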

Mus musculus [2] = assay: Toxicity in C3H/He mouse infected with bloodstream forms of Trypanosoma cruzi assessed as weight loss at 100 mg/kg, po bid administered through gavage starting 3 days post challenge for 5 successive days; format: organism-based; design: dose 100 mg/kg, route oral; details: in vivo, 72 h
How it was run: (§1)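 Male C3H/He mice were infected ip with 2×10^3 bloodstream forms of a Brazilian T. cruzi strain. Compounds were micronized to 0.5-2.0 μ and suspended in 0.9% NaCl, 1.0% Na-CMC, 0.5% Tween 80 and 0.05% antifoam B, dosed at 0.01 ml/2 g body weight. Groups of seven got 100 mg/kg by gavage twice daily for 5 days, starting day 3 postinfection, with untreated controls.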

Trypanosoma cruzi [3] = assay: Antitrypanosomal activity against bloodstream forms of Trypanosoma cruzi infected in C3H/He mouse assessed as increase in mean survival time at 100 mg/kg, po bid administered through gavage starting 3 days post challenge for 5 successive days relative to control; format: functional; details: for survival at 100 mg/kg: Trypanosoma cruzi, po, 72 h
How it was run: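 Male C3H/He mice infected ip with 2×10^3 bloodstream T. cruzi (Brazilian strain). Compound micronized to 0.5-2.0 μ and suspended in 0.9% NaCl, 1.0% Na carboxymethylcellulose, 0.5% Tween 80, 0.05% antifoam B; given at 100 mg/kg (0.01 ml/2 g) by gavage twice daily for 5 days from day 3 post-infection; groups of 7. Value is percent IMST over untreated controls; Student's t test.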

Mus musculus [4] = assay: Toxicity in C3H/He mouse infected with bloodstream forms of Trypanosoma cruzi assessed as weight loss at 200 mg/kg, po qid administered 4 times a day through gavage starting 3 days post challenge for 5 successive days; details: in vivo, 72 h
Trypanosoma cruzi [5] = assay: Antitrypanosomal activity against bloodstream forms of Trypanosoma cruzi infected in C3H/He mouse assessed as parasitologic cures at 100 mg/kg, po bid administered through gavage starting 3 days post challenge for 5 successive days relative to control; format: functional, organism-based; design: dose 100 mg/kg; how it was run: as §1
Trypanosoma cruzi [6] = assay: Antitrypanosomal activity against bloodstream forms of Trypanosoma cruzi infected in C3H/He mouse assessed as parasitologic cures at 200 mg/kg, po administered 4 times a day through gavage starting 3 days post challenge for 5 successive days relative to control; format: functional, organism-based; design: dose 200 mg/kg
How it was run: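 Male C3H/He mice were infected ip with 2×10^3 bloodstream T. cruzi forms (Brazilian strain). Compound was given orally at 200 mg/kg four times daily for 5 days, then followed for parasitemia, survival and body weight.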

Trypanosoma cruzi [7] = assay: Antitrypanosomal activity against bloodstream forms of Trypanosoma cruzi infected in C3H/He mouse assessed as increase in mean survival time at 100 mg/kg, ip bid starting 3 days post challenge for 5 successive days relative to control; format: functional; details: 72 h, route intraperitoneal
How it was run: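 Infection: ip inoculation of 2×10^3 bloodstream forms of a Brazilian T. cruzi strain into male C3H/He mice. Compound given by intraperitoneal route, 100 mg/kg twice daily. Value is percent increase in mean survival time beyond untreated controls, taken from mortality records; significance by Student's t test.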

| SMILES | MLC (Trypanosoma cruzi [1]) [µg/mL] | MIC (Trypanosoma cruzi [1]) [µg/mL] | Activity (Mus musculus [2]) | survival at 100 mg/kg (Trypanosoma cruzi [3]) [%] | Activity (Mus musculus [4]) | Activity (Trypanosoma cruzi [5]) | Activity (Trypanosoma cruzi [6]) | survival at 100 mg/kg (Trypanosoma cruzi [7]) [%] | Survival (Trypanosoma cruzi [3]) [%] |
| --- | --- | --- | --- | --- | --- | --- | --- | --- | --- |
| O=[N+]([O-])c1ccc(/C=N/Nc2ccnc3ccnn23)o1 | 10 (≈ 36.7 µM) | 10 (≈ 36.7 µM) | Non-toxic | < 1 | – | – | – | – | – |
| Cc1cc(N/N=C/c2ccc([N+](=O)[O-])o2)n2ncnc2n1 | >100 | > 100 | – | 4.3 | – | – | – | – | – |
| Cc1cc(N/N=C/c2ccc([N+](=O)[O-])o2)n2nccc2n1 | 10 (≈ 34.9 µM) | 10 (≈ 34.9 µM) | Non-toxic | 63.4 | Toxic | inactive | inactive | – | – |
| O=[N+]([O-])c1ccc(/C=N/Nc2cc(Cl)nc3c(Cl)cnn23)o1 | 10 (≈ 29.3 µM) | 10 (≈ 29.3 µM) | Non-toxic | 14.6 | – | – | – | – | – |
| Cc1cc(N/N=C/c2ccc([N+](=O)[O-])o2)n2ncc(-c3ccc(Cl)cc3)c2n1 | 3.2 (≈ 8.06 µM) | 1 (≈ 2.52 µM) | Non-toxic | – | – | – | – | 20.5 | – |
| Cc1nc(N/N=C/c2ccc([N+](=O)[O-])o2)n2nc(-c3ccccc3)cc2n1 | 3.2 (≈ 8.81 µM) | 1 (≈ 2.75 µM) | – | 24.9 | – | – | – | – | – |
| O=[N+]([O-])c1ccc(/C=N/Nc2cc(Cl)nc3ccnn23)o1 | 1 (≈ 3.26 µM) | < 1 | Non-toxic | 36.3 | – | – | – | – | – |
| O=[N+]([O-])c1ccc(/C=N/Nc2cc(Cl)nc3nccn23)o1 | 100 (≈ 326 µM) | 10 (≈ 32.6 µM) | – | 4.4 | – | – | – | – | – |
| Cc1cc(N/N=C/c2ccc([N+](=O)[O-])o2)n2ncc(S(=O)(=O)O)c2n1 | 100 (≈ 273 µM) | > 10 | Non-toxic | 9 | – | – | – | – | – |
| CCOC(=O)c1cnn2c(N/N=C/c3ccc([N+](=O)[O-])o3)cc(C)nc12 | 10 (≈ 27.9 µM) | 10 (≈ 27.9 µM) | Non-toxic | 1.3 | – | – | – | – | – |
| Cc1cc(N/N=C/c2ccc([N+](=O)[O-])o2)n2ncc(S(=O)(=O)[O-])c2n1.[Na+] | >100 | > 100 | Non-toxic | – | – | – | – | – | 8.5 |
| Cc1cc(N/N=C/c2ccc([N+](=O)[O-])o2)n2ccnc2n1 | >100 | > 100 | – | – | – | – | – | – | – |
| Cc1cc(N/N=C/c2ccc([N+](=O)[O-])o2)n2ncc(-c3ccccc3)c2n1 | 1 (≈ 2.76 µM) | < 1 | Non-toxic | – | – | – | – | – | – |
| Cc1cc(N/N=C/c2ccc([N+](=O)[O-])o2)n2ncc(Br)c2n1 | >100 | 100 (≈ 274 µM) | Non-toxic | 21.9 | – | – | – | – | – |
